The values that follow come from ChEMBL document CHEMBL1136983, “Synthesis, cleavage, and antifungal activity of a number of novel, water-soluble ester prodrugs of antifungal triazole CS-758” (Bioorg Med Chem Lett, 2009).

Broadly, the solubility is the concentration that dissolves in the medium under given conditions. By Cmax is commonly meant the peak of the concentration-time curve. Usually bioavailability stands for the share of a dose that reaches the circulation, judged against a reference dose that is usually intravenous.

Series [1] is described as follows: Solubility in water. In kind it is physicochemical.
Series [2] deals with Liver microsomes. In words: Metabolic stability in human liver microsomes assessed as formation of (2R,3R)-3-((2R,5r)-2-((1E,3E)-4-(4-cyano-2-fluorophenyl)buta-1,3-dienyl)-1,3-dioxan-5-ylthio)-2-(2,4-difluorophenyl)-1-(1H-1,2,4-triazol-1-yl)butan-2-yl 2-hydroxyacetate after 30 mins. As to conditions: 0.5 h. In kind it is ADME, Microsome.
The subject of series [3] is Liver microsomes. Kind of series: Metabolic stability in human liver microsomes assessed as formation of (2R,3R)-3-((2R,5r)-2-((1E,3E)-4-(4-cyano-2-fluorophenyl)buta-1,3-dienyl)-1,3-dioxan-5-ylthio)-2-(2,4-difluorophenyl)-1-(1H-1,2,4-triazol-1-yl)butan-2-yl 2-hydroxyacetate after 120 mins. As to conditions: 2 h. In kind it is ADME, Microsome.
A short description of series [4]: Cmax in rat at 2 mg/kg, iv. It is filed as ADME, organism-based. Also noted: dose 2 mg/kg, route intravenous. To be noted: in vivo. Summed up: (§1)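 Rats received a single iv dose of prodrug at 2 mg/kg, and plasma CS-758 was followed over time (average of three rats). Bioavailability (%) = AUC of CS-758 after iv prodrug / AUC of CS-758 after iv CS-758 dissolved in polyethylene glycol solution × 100.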

A short description of series [5]: Bioavailability in rat at 2 mg/kg, iv. It is filed as ADME, organism-based. To be noted: in vivo. Summed up: as §1
The next series deals with Rattus norvegicus. Kind of series: Half life in rat assessed as CS-758 elimination at 2 mg/kg, iv. In kind it is ADME, organism-based. More on the design: dose 2 mg/kg, route intravenous. To be noted: in vivo. The method, boiled down:
as §1

The subject of the next series is Candida albicans. Kind of series: Antifungal activity against Candida albicans SANK 51486 infected in mouse at 0.2 to 20 mg/kg, iv administered 2 hrs post infection measured after 24 hrs. It is filed as functional, organism-based. The method, boiled down:
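Mouse systemic Candida albicans infection, challenge 4.2 × 10⁵ CFU/mouse. Single dose 2 h after challenge, at 0.2, 2 or 20 mg/kg, vehicle controls. Kidney viable cell counts taken at 24 h. Mean + S.E., n = 8 per group, significance at p<0.05 and p<0.001.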

SMILES strings stand for the structures. Calls of active or inactive are those of the source. The calls are words filed in the database; no cut-off is given here.

`C[C@@H](S[C@H]1CO[C@H](/C=C/C=C/c2ccc(C#N)cc2F)OC1)[C@@](Cn1cncn1)(OC(=O)CN)c1ccc(F)cc1F` registered a solubility in series [1] of under 1000 µg/mL.
For `C[C@@H](S[C@H]1CO[C@H](/C=C/C=C/c2ccc(C#N)cc2F)OC1)[C@@](Cn1cncn1)(OC(=O)COC(=O)CCC(=O)[O-])c1ccc(F)cc1F.[Na+]`, the outcome in the series with Liver microsomes [2] and in the series on Liver microsomes [3] was Active. For the same compound, the solubility in series [1] is over 10000 µg/mL.
Compound `C[C@@H](S[C@H]1CO[C@H](/C=C/C=C/c2ccc(C#N)cc2F)OC1)[C@](O)(Cn1cncn1)c1ccc(F)cc1F` [EMBECONAZOLE] had a Cmax in series [4] of 1300 ng/mL. Further, the bioavailability in series [5] came to 3.3%.
As to `C[C@@H](S[C@H]1CO[C@H](/C=C/C=C/c2ccc(C#N)cc2F)OC1)[C@@](Cn1cncn1)(OP(=O)([O-])O)c1ccc(F)cc1F.[Na+]`, the t1/2 in the series on Rattus norvegicus stood at 5.7 h. Also, the outcome in the series with Candida albicans was Active. This compound had a solubility in series [1] of over 30000 µg/mL.
`C[C@@H](S[C@H]1CO[C@H](/C=C/C=C/c2ccc(C#N)cc2F)OC1)[C@@](Cn1cncn1)(OC(=O)CCN)c1ccc(F)cc1F`: in series [1], the solubility is under 1000 µg/mL.
`C[C@@H](S[C@H]1CO[C@H](/C=C/C=C/c2ccc(C#N)cc2F)OC1)[C@@](Cn1cncn1)(OC(=O)CO)c1ccc(F)cc1F` displayed a solubility in series [1] of under 1000 µg/mL.
Take `C[C@@H](S[C@H]1CO[C@H](/C=C/C=C/c2ccc(C#N)cc2F)OC1)[C@@](Cn1cncn1)(OC(=O)COP(=O)([O-])O)c1ccc(F)cc1F.[Na+]`: the result in the series on Liver microsomes [2] and with Liver microsomes [3] was Active. In addition, the solubility in series [1] is over 10000 µg/mL.
The compound `C[C@@H](S[C@H]1CO[C@H](/C=C/C=C/c2ccc(C#N)cc2F)OC1)[C@@](Cn1cncn1)(OC(=O)CN(C)C)c1ccc(F)cc1F` had a solubility in series [1] of under 1000 µg/mL.
As to `C[C@@H](S[C@H]1CO[C@H](/C=C/C=C/c2ccc(C#N)cc2F)OC1)[C@@](Cn1cncn1)(OC(=O)C[N+](C)(C)C)c1ccc(F)cc1F.[Cl-]`, the solubility in series [1] is over 10000 µg/mL. The same compound gave a bioavailability in series [5] of 3.3%.
